Reference: ChEMBL document CHEMBL1142537, “Spirocyclic benzopyran-based derivatives as new anti-ischemic activators of mitochondrial ATP-sensitive potassium channel” (J Med Chem, 2008)
Active and inactive are the calls of the source. No cut-off for these calls is given here.

Legend:
[1] = system: Aorta; test: Vasorelaxation activity in Wistar rat thoracic aortic ring assessed as inhibition of KCl-induced contraction at 100 uM relative to KCl; assay type: functional
In short: (§1)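 Endothelium-denuded rat aortic rings recorded isometrically, equilibrated 60 min. Denudation checked with ACh (10 µM) on KCl (20 mM) tone; rings relaxing ≥10% discarded. Rings contracted with 20 mM KCl, then given 3-fold cumulative concentrations from 10 nM to 100 µM.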

[2] = system: Rattus norvegicus; test: Cardioprotective activity in Langendorff perfused Wistar rat assessed as rate pressure product at 40 mg/kg, ip recorded after 30 mins of ischemia followed by 120 mins of reperfusion in presence of 5-hydroxydecanoic acid; assay type: functional, organism-based; design: dose 40 mg/kg
In short: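 In this series the mito-KATP blocker 5-hydroxydecanoic acid (10 mg/kg, in water) was given 20 min before the ip compound (40 mg/kg). The Langendorff protocol was then run: 30 min global ischemia, 120 min reperfusion. RPP at 120 min expressed as % of preischemic value.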

[3] = system: Rattus norvegicus; test: Cardioprotective activity in Langendorff perfused Wistar rat assessed as rate pressure product at 40 mg/kg, ip recorded after 30 mins of global ischemia followed by 120 mins of reperfusion; assay type: functional; settings: route intraperitoneal
In short: (§2)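 Adult male Wistar rats (260-350 g) given the compound ip in DMSO (40 mg/kg; cromakalim 1 mg/kg), then after 2 h anaesthetised with pentobarbital (100 mg/kg ip) and heparinized (100 UI ip). Hearts on Langendorff apparatus with an LV balloon (end-diastolic 5-10 mmHg). 30 min equilibration, 30 min global no-flow ischemia, 120 min reperfusion. RPP at 120 min expressed as % of preischemic RPP.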

[4] = system: Rattus norvegicus; test: Antiischemic activity in Langendorff perfused Wistar rat assessed as ratio of ischemic area to total area at 40 mg/kg, ip; assay type: functional; settings: route intraperitoneal
[5] = system: Aorta; test: Vasorelaxation activity in Wistar rat thoracic aortic ring assessed as inhibition of KCl-induced contraction; assay type: functional, tissue-based; in short: as §1
[6] = system: Rattus norvegicus; test: Hypotensive activity in normotensive Wistar rat assessed as systolic blood pressure at 1 mg/kg, ip after 90 mins; assay type: functional, organism-based; design: dose 1 mg/kg; settings: Artery
In short: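 Male 10-week-old normotensive Wistar rats (250 g), heparinized (100 UI ip) and anaesthetised with pentobarbital (60 mg/kg). Tail warmed 20 min under IR lamp, basal systolic pressure taken by tail-cuff. Cromakalim given ip at 1 mg/kg, groups of five. Systolic pressure recorded every 30 min for 90 min, as % of basal.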

[7] = system: Rattus norvegicus; test: Cardioprotective activity in Langendorff perfused Wistar rat assessed as rate pressure product at 1 mg/kg, ip recorded after 30 mins of global ischemia followed by 120 mins of reperfusion; assay type: functional; settings: route intraperitoneal; in short: as §2

| IC50 [5] [µM] | SMILES | Emax at 100 µM [1] [%] | Activity [2] | Activity [3] [%] | Ratio [4] [%] | Activity [6] | Activity [7] [%] |
| --- | --- | --- | --- | --- | --- | --- | --- |
|  | CC(=O)Nc1ccc(CN2CCOC3(C2)CC(C)(C)Oc2ccccc23)cc1 (racemic) | 76.6 |  |  |  |  |  |
|  | CC(=O)Nc1ccc(CN2CC3(CC(C)(C)Oc4ccc(Br)cc43)OCC2=O)cc1 (racemic) | 69.7 |  |  |  |  |  |
|  | CC1(C)CC2(CN(Cc3ccc(NS(C)(=O)=O)cc3)C(=O)CO2)c2cc(Br)ccc2O1 (racemic) | 86.8 | inactive |  |  |  |  |
|  | CC(=O)Nc1ccc(CN2CC3(CC(C)(C)Oc4ccccc43)OCC2=O)cc1 (racemic) | 56.5 | inactive |  |  |  |  |
|  | CC(=O)Nc1ccc(CN2CCOC3(C2)CC(C)(C)Oc2ccc(Br)cc23)cc1 (racemic) | 99.8 |  |  |  |  |  |
|  | CC1(C)CC2(CN(Cc3ccc(NS(C)(=O)=O)cc3)CCO2)c2cc(Br)ccc2O1 (racemic) | 98.1 | inactive |  |  |  |  |
|  | COc1ccccc1CN1CC2(CC(C)(C)Oc3ccccc32)OCC1=O (racemic) |  |  | 36 | 25 |  |  |
| 14.5 | CC1(C)CC2(CN(Cc3ccccc3)C(=O)CO2)c2cc(Br)ccc2O1 (racemic) | 65.8 |  | 37 | 43 |  |  |
|  | COc1cccc(CN2CCOC3(C2)CC(C)(C)Oc2ccc(Br)cc23)c1 (racemic) |  |  | 42 | 29 |  |  |
|  | CC1(C)CC2(CN(Cc3ccccc3)CCO2)c2cc(Br)ccc2O1 (racemic) |  |  | 42 | 31 |  |  |
|  | CC1(C)CC2(CN(Cc3ccc(N)cc3)C(=O)CO2)c2cc(Br)ccc2O1 (racemic) |  |  | 52 | 22 |  |  |
|  | Cc1ccc(CN2CC3(CC(C)(C)Oc4ccc(Br)cc43)OCC2=O)cc1 (racemic) |  |  | 38 | 22 |  |  |
|  | CC1(C)CC2(CN(Cc3ccc(C(F)(F)F)cc3)C(=O)CO2)c2cc(Br)ccc2O1 (racemic) |  |  | 47 | 42 |  |  |
| 34.7 | COc1ccc(CN2CCOC3(C2)CC(C)(C)Oc2ccc(Br)cc23)cc1 (racemic) | 61.6 |  | 60 | 10 |  |  |
| 4.9 | CC1(C)CC2(CN(Cc3ccc(Br)cc3)C(=O)CO2)c2ccccc2O1 (racemic) | 89.2 |  | 80 | 23 |  |  |
| 3.02 | COc1ccc(CN2CC3(CC(C)(C)Oc4ccc(Br)cc43)OCC2=O)cc1 (racemic) | 91.8 |  | 76 | 16 |  |  |
|  | COc1ccccc1CN1CC2(CC(C)(C)Oc3ccc(Br)cc32)OCC1=O (racemic) |  |  | 42 | 28 |  |  |
| 17.8 | CC1(C)CC2(CN(Cc3ccc(C(F)(F)F)cc3)CCO2)c2cc(Br)ccc2O1 (racemic) | 57.8 |  | 84 | 5 |  |  |
|  | CC1(C)CC2(CN(Cc3ccc(Br)cc3)CCO2)c2cc(Br)ccc2O1 (racemic) |  |  | 53 | 16 |  |  |
|  | CC1(C)CC2(CN(Cc3ccc(Br)cc3)CCO2)c2ccccc2O1 (racemic) |  |  | 43 | 35 |  |  |
|  | COc1ccccc1CN1CCOC2(C1)CC(C)(C)Oc1ccccc12 (racemic) |  |  | 65 | 34 |  |  |

| IC50 [5] [µM] | SMILES | Emax at 100 µM [1] [%] | Activity [2] | Activity [3] [%] | Ratio [4] [%] | Activity [6] | Activity [7] [%] |
| --- | --- | --- | --- | --- | --- | --- | --- |
| 15.5 | CC1(C)CC2(CN(Cc3ccc(NS(C)(=O)=O)cc3)CCO2)c2ccccc2O1 (racemic) | 80.6 |  | 23 | 35 |  |  |
|  | CC1(C)CC2(CN(Cc3ccc(N)cc3)C(=O)CO2)c2ccccc2O1 (racemic) | 12.5 |  | 53 | 19 |  |  |
| 2.95 | CC1(C)CC2(CN(Cc3ccc(NS(C)(=O)=O)cc3)C(=O)CO2)c2ccccc2O1 (racemic) | 98 |  | 70 | 23 |  |  |
| 6.76 | CC1(C)CC2(CN(Cc3ccccc3)CCO2)c2ccccc2O1 (racemic) | 85.9 | inactive | 77 | 18 |  |  |
|  | COc1cccc(CN2CC3(CC(C)(C)Oc4ccccc43)OCC2=O)c1 (racemic) |  |  | 29 | 41 |  |  |
|  | Cc1ccc(CN2CCOC3(C2)CC(C)(C)Oc2ccc(Br)cc23)cc1 (racemic) |  |  | 57 | 29 |  |  |
|  | COc1ccc(CN2CC3(CC(C)(C)Oc4ccccc43)OCC2=O)cc1 (racemic) |  |  | 27 | 29 |  |  |
|  | CC1(C)CC2(CN(Cc3ccc(N)cc3)CCO2)c2cc(Br)ccc2O1 (racemic) |  |  | 30 | 39 |  |  |
|  | CC1(C)CC2(CN(Cc3ccc(Br)cc3)C(=O)CO2)c2cc(Br)ccc2O1 (racemic) |  |  | 23 | 47 |  |  |
|  | COc1cccc(CN2CCOC3(C2)CC(C)(C)Oc2ccccc23)c1 (racemic) |  |  | 38 | 17 |  |  |
| 7.08 | CC1(C)CC2(CN(Cc3ccc(C(F)(F)F)cc3)C(=O)CO2)c2ccccc2O1 (racemic) | 101 |  | 2 | 53 |  |  |
|  | COc1ccccc1CN1CCOC2(C1)CC(C)(C)Oc1ccc(Br)cc12 (racemic) |  |  | 59 | 30 |  |  |
|  | Cc1ccc(CN2CC3(CC(C)(C)Oc4ccccc43)OCC2=O)cc1 (racemic) |  |  | 44 | 23 |  |  |
|  | COc1cccc(CN2CC3(CC(C)(C)Oc4ccc(Br)cc43)OCC2=O)c1 (racemic) |  |  | 27 | 29 |  |  |
|  | Cc1ccc(CN2CCOC3(C2)CC(C)(C)Oc2ccccc23)cc1 (racemic) |  |  | 35 | 47 |  |  |
| 28.2 | CC1(C)CC2(CN(Cc3ccc(N)cc3)CCO2)c2ccccc2O1 (racemic) | 52.3 |  | 58 | 25 |  |  |
| 28.2 | CC1(C)CC2(CN(Cc3ccccc3)C(=O)CO2)c2ccccc2O1 (racemic) | 55.3 |  | 35 | 33 |  |  |
| 22.9 | CC1(C)CC2(CN(Cc3ccc(C(F)(F)F)cc3)CCO2)c2ccccc2O1 (racemic) | 59.9 |  | 34 | 31 |  |  |
|  | COc1ccc(CN2CCOC3(C2)CC(C)(C)Oc2ccccc23)cc1 (racemic) |  |  | 61 | 26 |  |  |
|  | CC1(C)Oc2ccc(C#N)cc2C(N2CCCC2=O)C1O (stereo not drawn) [CROMAKALIM] |  | inactive |  |  | Active | 94 |
|  | CC1=Nc2ccc(Cl)cc2S(=O)(=O)N1 [DIAZOXIDE] |  | inactive |  | 28 |  |  |
